Measured values: ChEMBL document CHEMBL1125882, “The agonist pharmacophore of the benzodiazepine receptor. Synthesis of a selective anticonvulsant/anxiolytic” (J Med Chem, 1991)

How the values were obtained:
[1] = molecular target: GABA-A receptor; anion channel; experiment: Effect on [3H]flunitrazepam binding to Benzodiazepine receptor; type: protein-complex assay, Rattus norvegicus
Mus musculus [2] = experiment: Effects on Diazepam-Induced Myorelaxation in mice was determined at 20 mg/kg; type: functional
Mus musculus [3] = experiment: Tested for inhibition of pentylenetetrazole (PTZ = 80 mg/kg (ip)) induced seizures in mice at a dose of 0.5-40 mg/kg i.p.; type: functional; conditions: route intraperitoneal
Outline: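 Mice pretreated ip with drug (0.5-40 mg/kg); 15 min later pentylenetetrazole 80 mg/kg ip. Tonic and/or clonic seizures were scored over the next 15 min. 5-14 mice per dose point; ED50 taken from the dose-response curve.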

Mus musculus [4] = experiment: Number of mice impaired to that of number of mice tested at 20 mg/kg; 0/10; type: functional
Mus musculus [5] = experiment: Effects on Diazepam-Induced Myorelaxation in mice was determined at 10 mg/kg; type: functional
Mus musculus [6] = experiment: Number of mice impaired to that of number of mice tested at 10 mg/kg; 0/10; type: functional
Mus musculus [7] = species: Mus musculus; experiment: Effects on Diazepam-Induced Myorelaxation in mice was determined; type: functional
Mus musculus [8] = experiment: Effects on Diazepam-Induced Myorelaxation in mice was determined when administered along with compound 1 at 10 mg/kg; type: functional
Mus musculus [9] = experiment: Effects on Diazepam-Induced Myorelaxation in mice was determined when administered along with compound 1 at 20 mg/kg; type: functional

SMILES	IC50 [1] [nM]	Impaired (Mus musculus [2]) [%]	ED50 (Mus musculus [3]) [mg/kg]	Activity (Mus musculus [4])	Impaired (Mus musculus [5]) [%]	Activity (Mus musculus [6])	Impaired (Mus musculus [7]) [%]	Impaired (Mus musculus [8]) [%]	Impaired (Mus musculus [9]) [%]
CCCOc1ccc2[nH]c3cnc(C(=O)OCC)c(COC)c3c2c1	8	0	1.6	0	0	0			
CN1C(=O)CN=C(c2ccccc2)c2cc(Cl)ccc21 [DIAZEPAM]							100	50	0
